Experimental data reported in ChEMBL document CHEMBL3588768, “Synthesis and bioactivity of tripolinolate A from Tripolium vulgare and its analogs” (Bioorg Med Chem Lett, 2015).
Active and inactive are the calls of the source. The rule behind the calls is not given here.

Columns and labels:
U-87 MG [1] = assay: Antiproliferative activity against human U87MG cells after 72 hrs by sulforhodamine B assay; type: functional, cell-based, U-87MG ATCC; details: for inhibition: U-87MG ATCC
Outline: (§1)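 Sulforhodamine B assay on glioma (U251, U87-MG) and colorectal (HCT-15, SW620) cancer cells. Cells were exposed to a range of compound concentrations for 72 h, then stained with SRB. IC50 values were derived from the dose–response. Doxorubicin served as positive control.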

U-251 = assay: Antiproliferative activity against human U251 cells after 72 hrs by sulforhodamine B assay; type: functional, cell-based; details: for IC50: U-251, 72 h; outline: as §1
HCT-15 = assay: Antiproliferative activity against human HCT15 cells after 72 hrs by sulforhodamine B assay; type: functional, cell-based; details: for IC50: HCT-15, 72 h; outline: as §1
SW-620 = assay: Antiproliferative activity against human SW620 cells after 72 hrs by sulforhodamine B assay; type: functional, cell-based; details: for IC50: SW-620, 72 h; outline: as §1
Staphylococcus aureus = assay: Antimicrobial activity against Staphylococcus aureus after 5 to 12 hrs by micro broth dilution assay; type: functional, organism-based
Escherichia coli = assay: Antimicrobial activity against Escherichia coli after 5 to 12 hrs by micro broth dilution assay; type: functional, organism-based
U-87 MG [2] = assay: Induction of apoptosis in human U87MG cells assessed as early apoptotic cells at 10 uM after 72 hrs by annexin V-FITC/PI staining-based flow cytometric analysis (reference value: 3.41%); type: functional, U-87MG ATCC
U-87 MG [3] = assay: Induction of apoptosis in human U87MG cells assessed as late apoptotic cells at 10 uM after 72 hrs by annexin V-FITC/PI staining-based flow cytometric analysis (reference value: 3.23%); type: functional, U-87MG ATCC
U-87 MG [4] = assay: Induction of apoptosis in human U87MG cells assessed as total apoptotic cells at 10 uM after 72 hrs by annexin V-FITC/PI staining-based flow cytometric analysis (reference value: 6.64%); type: functional, U-87MG ATCC
U-87 MG [5] = assay: Induction of apoptosis in human U87MG cells assessed as viable cells at 10 uM after 72 hrs by annexin V-FITC/PI staining-based flow cytometric analysis (reference value: 93.12%); type: functional, U-87MG ATCC; details: read-out: Activity
U-87 MG [6] = assay: Induction of apoptosis in human U87MG cells assessed as necrotic cells at 10 uM after 72 hrs by annexin V-FITC/PI staining-based flow cytometric analysis (reference value: 0.24%); type: functional, U-87MG ATCC
U-87 MG [7] = assay: Induction of apoptosis in human U87MG cells assessed as bright blue nuclear pyknosis at 20 uM by DAPI staining; type: functional, cell-based; details: U-87MG ATCC
Outline: (§2)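 U87-MG glioma cells were exposed to compound at 20 µM for 72 h, then double-stained with DAPI and propidium iodide. Cells were viewed by fluorescence microscopy. Condensed bright-blue DAPI nuclei were scored as apoptotic; red PI-stained cells were scored as necrotic.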

U-87 MG [8] = assay: Induction of apoptosis in human U87MG cells assessed as necrotic cells at 20 uM by PI staining; type: functional, cell-based; details: U-87MG ATCC; outline: as §2
U-87 MG [9] = assay: Induction of apoptosis in human U87MG cells assessed as early apoptotic cells at 40 uM after 72 hrs by annexin V-FITC/PI staining-based flow cytometric analysis (reference value: 3.41%); type: functional, U-87MG ATCC
U-87 MG [10] = assay: Induction of apoptosis in human U87MG cells assessed as late apoptotic cells at 40 uM after 72 hrs by annexin V-FITC/PI staining-based flow cytometric analysis (reference value: 3.23%); type: functional, U-87MG ATCC
U-87 MG [11] = assay: Induction of apoptosis in human U87MG cells assessed as total apoptotic cells at 40 uM after 72 hrs by annexin V-FITC/PI staining-based flow cytometric analysis (reference value: 6.64%); type: functional, U-87MG ATCC
U-87 MG [12] = assay: Induction of apoptosis in human U87MG cells assessed as viable cells at 40 uM after 72 hrs by annexin V-FITC/PI staining-based flow cytometric analysis (reference value: 93.12%); type: functional, U-87MG ATCC; details: read-out: Activity
U-87 MG [13] = assay: Induction of apoptosis in human U87MG cells assessed as necrotic cells at 40 uM after 72 hrs by annexin V-FITC/PI staining-based flow cytometric analysis (reference value: […]); type: functional, U-87MG ATCC
U-87 MG [14] = assay: Induction of apoptosis in human U87MG cells assessed as early apoptotic cells at 20 uM after 72 hrs by annexin V-FITC/PI staining-based flow cytometric analysis (reference value: 3.41%); type: functional, U-87MG ATCC
U-87 MG [15] = assay: Induction of apoptosis in human U87MG cells assessed as late apoptotic cells at 20 uM after 72 hrs by annexin V-FITC/PI staining-based flow cytometric analysis (reference value: 3.23%); type: functional, U-87MG ATCC
U-87 MG [16] = assay: Induction of apoptosis in human U87MG cells assessed as total apoptotic cells at 20 uM after 72 hrs by annexin V-FITC/PI staining-based flow cytometric analysis (reference value: 6.64%); type: functional, U-87MG ATCC
U-87 MG [17] = assay: Induction of apoptosis in human U87MG cells assessed as viable cells at 20 uM after 72 hrs by annexin V-FITC/PI staining-based flow cytometric analysis (reference value: 93.12%); type: functional, U-87MG ATCC; details: read-out: Activity
U-87 MG [18] = assay: Induction of apoptosis in human U87MG cells assessed as necrotic cells at 20 uM after 72 hrs by annexin V-FITC/PI staining-based flow cytometric analysis (reference value: 0.24%); type: functional, U-87MG ATCC

Row | IC50 (U-87 MG [1]) | IC50 (U-251) | IC50 (HCT-15) | IC50 (SW-620) | SMILES | inhibition (Staphylococcus aureus) | inhibition (Escherichia coli) | other results
1 | 5.24 µM | 26.8 µM | 15.1 µM | 5.25 µM | CCCCCCCCCCCCCCCCCCCCOC(=O)/C=C/c1ccc(O)c(OC)c1 | inactive | inactive | –
2 | 3.89 µM | 19.7 µM | 1.91 µM | 0.41 µM | CCCC(=O)c1c(O)cc(O)cc1O[C@@H]1O[C@H](CO)[C@@H](O)[C@H](O)[C@H]1O | inactive | inactive | –
3 | – | – | – | – | CCCCC(=O)OC/C=C/c1ccc(OC(=O)CCCC)c(OC)c1 | inactive | inactive | –
4 | – | – | – | – | CCCCCC(=O)OC/C=C/c1ccc(OC(=O)CCCCC)c(OC)c1 | inactive | inactive | –
5 | 0.93 µM | 2.2 µM | 1.13 µM | 1.33 µM | COc1cccc2c1C(=O)c1c(O)c3c(c(O)c1C2=O)C[C@@](O)(C(=O)CO)C[C@@H]3O[C@H]1C[C@H](N)[C@H](O)[C@H](C)O1 [DOXORUBICIN] | inactive | inactive | Activity (U-87 MG [2]): 20.15%; Activity (U-87 MG [3]): 11.02%; Activity (U-87 MG [4]): 31.17%; viability at 10 µM (U-87 MG [5]): 68.2%; Activity (U-87 MG [6]): 0.6%
6 | 29.4 µM | > 50 µM | 34.6 µM | 35.5 µM | COc1cc(/C=C/COC(=O)C(C)C)ccc1OC(=O)C(C)C | inactive | inactive | –
7 | 1.06 µM | 9.71 µM | 3.26 µM | 0.36 µM | COc1cc(/C=C/COC(C)=O)ccc1OC(C)=O | inactive | inactive | inhibition (U-87 MG [1]): Dose-dependent effect; inhibition (U-251): Dose-dependent effect; inhibition (HCT-15): Dose-dependent effect; inhibition (SW-620): Dose-dependent effect; Activity (U-87 MG [7]): Active; Activity (U-87 MG [8]): Active; Activity (U-87 MG [9]): 21.62%; Activity (U-87 MG [10]): 35.71%; Activity (U-87 MG [11]): 57.33%; viability at 40 µM (U-87 MG [12]): 42.1%; Activity (U-87 MG [13]): 0.57%
8 | – | – | – | – | COc1cc(/C=C/COC(=O)CC(C)C)ccc1OC(=O)CC(C)C | inactive | inactive | –
9 | – | – | – | – | O=C(/C=C/c1ccc(O)c(O)c1)O[C@@H]1C[C@](O)(C(=O)O)C[C@@H](OC(=O)/C=C/c2ccc(O)c(O)c2)[C@H]1O | inactive | inactive | –
10 | – | – | – | – | COc1cc(/C=C/C(=O)O)ccc1O | inactive | inactive | –
11 | 15 µM | 28.1 µM | 34.1 µM | 21.9 µM | CC[C@H](C)C(=O)OC/C=C/c1ccc(OC(C)=O)c(OC)c1 | inactive | inactive | –
12 | – | – | – | – | CCCC(=O)OC/C=C/c1ccc(OC(=O)CC(C)C)c(OC)c1 | inactive | inactive | –
13 | – | – | – | – | CC[C@H](C)C(=O)OC/C=C/c1ccc(OC(=O)[C@@H](C)CC)c(OC)c1 | inactive | inactive | –
14 | – | – | – | – | CCCC(=O)Oc1ccc(/C=C/COC(=O)CC(C)C)cc1OC | inactive | inactive | –
15 | 3.12 µM | 37.6 µM | 23.5 µM | 4.6 µM | O=c1c(O[C@@H]2O[C@H](CO)[C@@H](O)[C@H](O)[C@H]2O)c(-c2ccc(O)cc2)oc2cc(O)cc(O)c12 [ASTRAGALIN] | inactive | inactive | –
16 | – | – | – | – | O=C(/C=C/c1ccc(O)c(O)c1)O[C@H]1[C@H](O)C[C@](O)(C(=O)O)C[C@H]1OC(=O)/C=C/c1ccc(O)c(O)c1 | inactive | inactive | –
17 | – | – | – | – | COc1cc(/C=C/CO)ccc1O | inactive | inactive | –
18 | – | – | – | – | CC1=C(C)C(=O)C(CC[C@](C)(O)CCC[C@H](C)CCC[C@H](C)CCCC(C)C)=C(C)C1=O | inactive | inactive | –

Row | IC50 (U-87 MG [1]) | IC50 (U-251) | IC50 (HCT-15) | IC50 (SW-620) | SMILES | inhibition (Staphylococcus aureus) | inhibition (Escherichia coli) | other results
19 | 28.8 µM | 52.6 µM | 29.6 µM | 47.4 µM | CCC(=O)OC/C=C/c1ccc(OC(=O)CC)c(OC)c1 | inactive | inactive | –
20 | – | – | – | – | CCCCCCCC(=O)OC/C=C/c1ccc(OC(=O)CCCCCCC)c(OC)c1 | inactive | inactive | –
21 | – | – | – | – | CC(C)[C@H](C)/C=C/[C@@H](C)[C@H]1CCC2=C3C=CC4=CC(=O)CC[C@]4(C)[C@H]3CC[C@@]21C | inactive | inactive | –
22 | – | – | – | – | CCC(=O)OC/C=C/c1ccc(OC(C)=O)c(OC)c1 | inactive | inactive | –
23 | 10.5 µM | 45.7 µM | 17.1 µM | 7.59 µM | CCCC(=O)Oc1ccc(/C=C/COC(C)=O)cc1OC | inactive | inactive | –
24 | 17.3 µM | > 50 µM | 28.8 µM | 7.85 µM | CCCC(=O)OC/C=C/c1ccc(OC(=O)CCC)c(OC)c1 | inactive | inactive | –
25 | – | – | – | – | CCC(=O)Oc1ccc(/C=C/COC(C)=O)cc1OC | inactive | inactive | –
26 | 18.5 µM | 33.3 µM | 22.8 µM | 10.2 µM | CCCC(=O)OC/C=C/c1ccc(OC(C)=O)c(OC)c1 | inactive | inactive | –
27 | – | – | – | – | CCCCCCC(=O)OC/C=C/c1ccc(OC(=O)CCCCCC)c(OC)c1 | inactive | inactive | –
28 | 8.02 µM | 27.8 µM | 22.5 µM | 5.85 µM | C/C(=C\CO)CCC[C@H](C)CCC[C@H](C)CCCC(C)C [TRANS-PHYTOL] | inactive | inactive | –
29 | – | – | – | – | COc1cc(/C=C/COC(=O)C(C)C)ccc1OC(C)=O | inactive | inactive | –
30 | – | – | – | – | COC(=O)/C=C/c1ccc(O)c(OC)c1 | inactive | inactive | –
31 | – | – | – | – | CCCCCCCCCCCCCCCCCCCCOC(=O)/C=C/c1ccc(O)cc1 | inactive | inactive | –
32 | 0.48 µM | 12.9 µM | 4.58 µM | 0.99 µM | CC[C@H](C)C(=O)Oc1ccc(/C=C/COC(C)=O)cc1OC | inactive | inactive | inhibition (U-87 MG [1]): Dose-dependent effect; inhibition (U-251): Dose-dependent effect; inhibition (HCT-15): Dose-dependent effect; inhibition (SW-620): Dose-dependent effect; Activity (U-87 MG [7]): Active; Activity (U-87 MG [8]): Active; Activity (U-87 MG [14]): 9.02%; Activity (U-87 MG [15]): 36.12%; Activity (U-87 MG [16]): 45.14%; viability at 20 µM (U-87 MG [17]): 54.5%; Activity (U-87 MG [18]): 0.37%
33 | – | – | – | – | CC(C)[C@@H](C)/C=C/[C@@H](C)[C@H]1CCC2=C3C=CC4=CC(=O)CC[C@]4(C)[C@H]3CC[C@@]21C | inactive | inactive | –
34 | – | – | – | – | COc1cc(/C=C/COC(C)=O)ccc1OC(=O)C(C)C | inactive | inactive | –
35 | – | – | – | – | O=C(/C=C/c1ccc(O)c(O)c1)O[C@@H]1[C@H](O)C[C@@](O)(C(=O)O)C[C@H]1OC(=O)/C=C/c1ccc(O)c(O)c1 | inactive | inactive | –
